Reference: ChEMBL document CHEMBL1124800, “9,11-epoxy-9-homoprosta-5-enoic acid analogues as thromboxane A2 receptor antagonists” (J Med Chem, 1990)
pIC50: −log10 of the molar value.

What was measured:
[1] = organism: Rattus norvegicus; assay: Maximal contraction of rat stomach induced by serotonin; assay type: functional
Method in brief: (§1)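 Rat stomach strip; test compound concentration giving 50% of the maximal contraction produced by 3.0 × 10⁻⁷ M serotonin (A50). Where reported as a percentage, value is the maximum contraction seen at the stated test concentration. n = 8.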

[2] = organism: Homo sapiens; assay: In vitro inhibition of aggregation of human platelet rich plasma induced by adenosine diphosphate; assay type: functional; settings: read-out: I50
[3] = organism: Homo sapiens; assay: In vitro inhibition of aggregation of human platelet rich plasma induced by arachidonic acid; assay type: functional; settings: read-out: I50
[4] = organism: Rattus norvegicus; assay: Maximal contraction of rat stomach induced by serotonin at 30 uM concentration; assay type: functional; method in brief: as §1
[5] = organism: Rattus norvegicus; assay: Concentration required to elicit 50% of the maximal contraction of rat stomach induced by serotonin; assay type: functional; method in brief: as §1
[6] = molecular target: Thromboxane A2 receptor (Cavia porcellus); assay: Antagonistic activity against Thromboxane A2 receptor in guinea pig trachea in the presence of 11,9-epoxymethano-PGH2; settings: read-out: pA2 (converted)
[7] = organism: Cavia porcellus; assay: Competitive antagonism of 11,9-epoxymethano-PGH2-induced contraction in guinea pig trachea; assay type: functional
[8] = molecular target: T1, Thromboxane A2 receptor (Rattus norvegicus, UniProt P34978); assay: Antagonistic activity against Thromboxane A2 receptor in rat aorta in the presence of 11,9-epoxymethano-PGH2; assay type: functional, tissue-based
T1 sequence (P34978 whole entry): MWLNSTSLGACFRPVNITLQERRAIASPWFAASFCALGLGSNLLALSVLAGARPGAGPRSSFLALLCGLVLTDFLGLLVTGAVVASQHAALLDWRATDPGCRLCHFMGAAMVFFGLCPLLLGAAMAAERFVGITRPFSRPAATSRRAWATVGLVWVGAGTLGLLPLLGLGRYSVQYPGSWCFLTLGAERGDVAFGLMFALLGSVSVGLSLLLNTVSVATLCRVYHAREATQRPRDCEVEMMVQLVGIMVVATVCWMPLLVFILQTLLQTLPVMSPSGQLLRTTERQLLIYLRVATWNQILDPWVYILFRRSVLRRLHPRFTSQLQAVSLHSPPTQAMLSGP

[9] = organism: Rattus norvegicus; assay: Competitive antagonism of 11,9-epoxymethano-PGH2-induced contraction in rat aorta; assay type: functional
[10] = molecular target: Thromboxane A2 receptor (Cavia porcellus); assay: Antagonistic activity against Thromboxane A2 receptor in guinea pig trachea in the presence of 9,11-azo-PGH2; settings: read-out: I50
[11] = organism: Rattus norvegicus; assay: Maximal contraction of rat stomach induced by serotonin at 0.1 uM concentration; assay type: functional

**Q.** `C[C@H](c1ccccc1)[C@H](O)/C=C/C1C2CCC(O2)[C@H]1C/C=C\CCCC(=O)O` (some centres undefined) was tested. Which Contraction [1] did it give?
**A.** 0%

**Q.** What about the pIC50 [2] of the same compound?
**A.** < 3.00

**Q.** What about the pIC50 [3] of the same compound?
**A.** 5.51

**Q.** How did the pIC50 [2] turn out when `C[C@H](c1ccccc1)[C@H](O)/C=C/C1C2CCC(O2)[C@@H]1C/C=C\CCCC(=O)O` (some centres undefined) was run?
**A.** < 4.00

**Q.** What about the pIC50 [3] of the same compound?
**A.** 3.14

**Q.** With `C[C@@H](c1ccccc1)[C@H](O)/C=C/[C@@H]1C2CCC(O2)[C@@H]1C/C=C\CCCc1nnn[nH]1` (some centres undefined) as the compound, how does the pIC50 [3] read?
**A.** 5.49

**Q.** Which results are given for `O=C(O)CCC/C=C\CC1C2CCC(O2)C1/C=C/[C@@H](O)C1CCCCC1` (some centres undefined)?
**A.** pIC50 [2]: 6.05; Contraction [4]: 9%; pIC50 [3]: 6.40

**Q.** Which results are given for `C[C@@H](c1ccc(O)c(I)c1)[C@H](O)/C=C/C1C2CCC(O2)C1C/C=C\CCCC(=O)O` (some centres undefined)?
**A.** pIC50 [2]: < 3.00; pIC50 [3]: 6.03

**Q.** With `O=C(O)CCC/C=C\CC1C2CCC(O2)C1/C=C/[C@@H](O)COc1ccccc1` (some centres undefined) as the compound, how does the A50 [5] read?
**A.** 6 µM

**Q.** With `C[C@@H](c1ccccc1)[C@H](O)/C=C/C1C2CCC(O2)C1C/C=C\CCCC(=O)O` (some centres undefined) as the compound, how does the Contraction [1] read?
**A.** 0%

**Q.** And the Kb [6]?
**A.** 10 nM

**Q.** And the Kb [7]?
**A.** 12.1 nM

**Q.** And the Kb [8]?
**A.** 7.94 nM

**Q.** And the pIC50 [2]?
**A.** < 3.00

**Q.** What about the Kb [9] of the same compound?
**A.** 13.5 nM

**Q.** What about the pIC50 [3] of the same compound?
**A.** 6.19

**Q.** What about the pIC50 [10] of the same compound?
**A.** 5.70

**Q.** How did the pIC50 [3] turn out when `C[C@@H](c1ccccc1)[C@H](O)/C=C/[C@@H]1C2CCC(O2)[C@@H]1CC/C=C/CCC(=O)O` (some centres undefined) was run?
**A.** 4.60

**Q.** How did the pIC50 [2] turn out when `CCCCC(C)(C)[C@H](O)/C=C/C1C2CCC(O2)C1C/C=C\CCCC(=O)O` (some centres undefined) was run?
**A.** < 3.00

**Q.** And the pIC50 [3]?
**A.** 5.96

**Q.** With `O=C(O)CCC/C=C\CC1C2CCC(O2)C1/C=C/[C@@H](O)CCc1ccccc1` (some centres undefined) as the compound, how does the A50 [5] read?
**A.** 3.7 µM

**Q.** And the pIC50 [2]?
**A.** < 3.00

**Q.** And the pIC50 [3]?
**A.** 5.92

**Q.** `C[C@@H](c1ccc(O)cc1)[C@H](O)/C=C/C1C2CCC(O2)C1C/C=C\CCCC(=O)O` (some centres undefined) was tested. Which Contraction [11] did it give?
**A.** 21%

**Q.** And the pIC50 [2]?
**A.** 3.02

**Q.** What about the pIC50 [3] of the same compound?
**A.** 6.62

**Q.** With `CC(CC/C=C\C[C@H]1C2CCC(O2)[C@H]1/C=C/[C@@H](O)[C@@H](C)c1ccccc1)C(=O)O` (some centres undefined) as the compound, how does the pIC50 [3] read?
**A.** 4.60

**Q.** With `CCCCC[C@H](O)/C=C/C1C2CCC(O2)C1C/C=C\CCCC(=O)O` (some centres undefined) as the compound, how does the A50 [5] read?
**A.** 0.4 µM

**Q.** And the pIC50 [2]?
**A.** 3.52

**Q.** And the pIC50 [3]?
**A.** 5.77

**Q.** What does the source list for `O=C(O)CCC/C=C\C[C@H]1C2CCC(O2)[C@H]1CNNC(=O)Nc1ccccc1` (some centres undefined)?
**A.** Kb [7]: 1.3 nM; Kb [9]: 0.66 nM

**Q.** `C[C@@H](c1ccccc1)[C@H](O)/C=C/[C@@H]1C2CCC(O2)[C@@H]1C/C=C\COCC(=O)O` (some centres undefined) was tested. Which pIC50 [3] did it give?
**A.** 5.47

**Q.** How did the pIC50 [3] turn out when `CC(C/C=C\C[C@H]1C2CCC(O2)[C@H]1/C=C/[C@@H](O)[C@@H](C)c1ccccc1)CC(=O)O` (some centres undefined) was run?
**A.** 4.92

**Q.** `C[C@@H](c1ccccc1)[C@H](O)/C=C/[C@@H]1C2CCC(O2)[C@@H]1C/C=C\C/C=C/C(=O)O` (some centres undefined) was tested. Which pIC50 [3] did it give?
**A.** 5.42

**Q.** With `C[C@@H](c1ccccc1)[C@H](O)/C=C/[C@@H]1C2CCC(O2)[C@@H]1C/C=C\CCC(C)(C)C(=O)O` (some centres undefined) as the compound, how does the pIC50 [3] read?
**A.** 3.59
